# Test system: A549
# Assay: Induction of ROS generation in human A549 cells at 2 uM measured after 24 hrs by DCFH-DA probe based flow cytometry relative to BBI608
# Format: functional
# Conditions: not given
row,Compound,Ratio
1,Cc1nsc2c1C(=O)c1ncccc1C2=O,3

# Test system: A549
# Assay: Induction of apoptosis in human A549 cells measured after 24 hrs by annexinV-FITC/propidium iodide staining based flow cytometry
# Format: functional, cell-based
# Conditions: not given
row,Compound,Activity
1,Cc1nsc2c1C(=O)c1ncccc1C2=O,Dose-dependent effect

# Test system: A549
# Assay: Induction of apoptosis in human A549 cells assessed as early apoptotic cells at 1 uM measured after 24 hrs by annexinV-FITC/propidium iodide staining based flow cytometry (reference value: 0.25 %)
# Format: functional
# Conditions: not given
row,Compound,Activity
1,Cc1nsc2c1C(=O)c1ncccc1C2=O,0.17%

# Test system: A549
# Assay: Induction of apoptosis in human A549 cells assessed as live cells at 1 uM measured after 24 hrs by annexinV-FITC/propidium iodide staining based flow cytometry (reference value: 95.5 %)
# Format: functional
# Conditions: not given
row,Compound,Activity
1,Cc1nsc2c1C(=O)c1ncccc1C2=O,92.7%

# Test system: A549
# Assay: Induction of ROS generation in human A549 cells at 2 uM measured after 24 hrs by DCFH-DA probe based flow cytometry (reference value: 4.92 %)
# Format: functional
# Conditions: not given
row,Compound,Activity
1,COc1ccc(-c2nsc3c2C(=O)c2c(OC)cccc2C3=O)cc1,7.19%
2,CC(=O)c1cc2c(o1)C(=O)c1ccccc1C2=O [NAPABUCASIN],23.5%
3,Cc1nsc2c1C(=O)c1ncccc1C2=O,57.5%

# Test system: A549
# Assay: Induction of apoptosis in human A549 cells assessed as late apoptotic cells at 1 uM measured after 24 hrs by annexinV-FITC/propidium iodide staining based flow cytometry (reference value: 3.70 %)
# Format: functional
# Conditions: not given
row,Compound,Activity
1,Cc1nsc2c1C(=O)c1ncccc1C2=O,6.53%

# Test system: A549
# Assay: Induction of apoptosis in human A549 cells assessed as necrotic cells at 2 uM measured after 24 hrs by annexinV-FITC/propidium iodide staining based flow cytometry (reference value: 0.54 %)
# Format: functional
# Conditions: not given
row,Compound,Activity
1,CC(=O)c1cc2c(o1)C(=O)c1ccccc1C2=O [NAPABUCASIN],0.45%
2,Cc1nsc2c1C(=O)c1ncccc1C2=O,1.49%

# Test system: A549
# Assay: Induction of apoptosis in human A549 cells assessed as early apoptotic cells at 2 uM measured after 24 hrs by annexinV-FITC/propidium iodide staining based flow cytometry (reference value: 0.25 %)
# Format: functional
# Conditions: not given
row,Compound,Activity
1,CC(=O)c1cc2c(o1)C(=O)c1ccccc1C2=O [NAPABUCASIN],0.16%
2,Cc1nsc2c1C(=O)c1ncccc1C2=O,0.33%

# Test system: A549
# Assay: Induction of apoptosis in human A549 cells assessed as necrotic cells at 1 uM measured after 24 hrs by annexinV-FITC/propidium iodide staining based flow cytometry (reference value: 0.54 %)
# Format: functional
# Conditions: not given
row,Compound,Activity
1,Cc1nsc2c1C(=O)c1ncccc1C2=O,0.59%

# Test system: HT-29
# Assay: Antiproliferative activity against human HT-29 cells assessed as reduction in cell viability measured after 48 hrs MTT assay
# Format: functional, cell-based
# Conditions: HT-29, 48 h
# Procedure, shortened: (§1)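 Cells (MDA-MB-231, MCF-7, MCF-10A, HT-29, A549) exposed to compounds for 48 h, then viability read by MTT. IC50 is the concentration giving 50% inhibition of viability. Means ± SD of three independent experiments.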
row,Compound,IC50
1,Cc1nsc2c1C(=O)c1ccccc1C2=O,2670 nM
2,O=C1c2ccccc2C(=O)c2c(-c3ccccc3)nsc21,18800 nM
3,Cc1nsc2c1C(=O)c1c(O)cccc1C2=O,1620 nM
4,Cc1nsc2c1C(=O)c1cccc(O)c1C2=O,1410 nM
5,COc1cccc2c1C(=O)c1snc(-c3ccccc3)c1C2=O,28800 nM
6,COc1ccc(-c2nsc3c2C(=O)c2c(OC)cccc2C3=O)cc1,> 40000 nM
7,CCc1nsc2c1C(=O)c1c(O)cccc1C2=O,1660 nM
8,CCc1nsc2c1C(=O)c1cccc(O)c1C2=O,3800 nM
9,CC(=O)c1cc2c(o1)C(=O)c1ccccc1C2=O [NAPABUCASIN],140 nM
10,Cc1nsc2c1C(=O)c1ncccc1C2=O,1520 nM

# Test system: MDA-MB-231
# Assay: Effect on total STAT3 level in human MDA-MB-231 cells at 2 to 8 uM measured after 2 hrs by Western blot analysis
# Format: cell-based
# Conditions: mda-mb-231, 2 h
# Procedure, shortened: (§2)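 MDA-MB-231 cells incubated for 2 h with test compound at 2, 4 or 8 μM, or with DMSO vehicle. Phospho-STAT3 and total STAT3 detected by western blot.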
row,Compound,Activity
1,Cc1nsc2c1C(=O)c1ncccc1C2=O,Non-Toxic

# Test system: A549
# Assay: Induction of apoptosis in human A549 cells assessed as late apoptotic cells at 2 uM measured after 24 hrs by annexinV-FITC/propidium iodide staining based flow cytometry (reference value: 3.70 %)
# Format: functional
# Conditions: not given
row,Compound,Activity
1,CC(=O)c1cc2c(o1)C(=O)c1ccccc1C2=O [NAPABUCASIN],4.98%
2,Cc1nsc2c1C(=O)c1ncccc1C2=O,13.4%

# Test system: MCF-10A
# Assay: Cytotoxicity against human MCF10A cells assessed as reduction in cell viability measured after 48 hrs MTT assay
# Format: cell-based
# Conditions: not given
# Procedure, shortened: as §1
row,Compound,IC50
1,Cc1nsc2c1C(=O)c1ccccc1C2=O,1110 nM
2,O=C1c2ccccc2C(=O)c2c(-c3ccccc3)nsc21,17600 nM
3,Cc1nsc2c1C(=O)c1c(O)cccc1C2=O,920 nM
4,Cc1nsc2c1C(=O)c1cccc(O)c1C2=O,1370 nM
5,COc1cccc2c1C(=O)c1snc(-c3ccccc3)c1C2=O,24600 nM
6,COc1ccc(-c2nsc3c2C(=O)c2c(OC)cccc2C3=O)cc1,> 40000 nM
7,CCc1nsc2c1C(=O)c1c(O)cccc1C2=O,3060 nM
8,CCc1nsc2c1C(=O)c1cccc(O)c1C2=O,3020 nM
9,CC(=O)c1cc2c(o1)C(=O)c1ccccc1C2=O [NAPABUCASIN],540 nM
10,Cc1nsc2c1C(=O)c1ncccc1C2=O,130 nM

# Test system: MDA-MB-231
# Assay: Antiproliferative activity against human MDA-MB-231 cells assessed as reduction in cell viability measured after 48 hrs MTT assay
# Format: functional, cell-based
# Conditions: MDA-MB-231, 48 h
# Procedure, shortened: as §1
row,Compound,IC50
1,Cc1nsc2c1C(=O)c1ccccc1C2=O,1650 nM
2,O=C1c2ccccc2C(=O)c2c(-c3ccccc3)nsc21,10300 nM
3,Cc1nsc2c1C(=O)c1c(O)cccc1C2=O,1670 nM
4,Cc1nsc2c1C(=O)c1cccc(O)c1C2=O,2670 nM
5,COc1cccc2c1C(=O)c1snc(-c3ccccc3)c1C2=O,22000 nM
6,COc1ccc(-c2nsc3c2C(=O)c2c(OC)cccc2C3=O)cc1,> 40000 nM
7,CCc1nsc2c1C(=O)c1c(O)cccc1C2=O,2720 nM
8,CCc1nsc2c1C(=O)c1cccc(O)c1C2=O,5810 nM
9,CC(=O)c1cc2c(o1)C(=O)c1ccccc1C2=O [NAPABUCASIN],1290 nM
10,Cc1nsc2c1C(=O)c1ncccc1C2=O,260 nM

# Test system: A549
# Assay: Induction of apoptosis in human A549 cells assessed as live cells at 2 uM measured after 24 hrs by annexinV-FITC/propidium iodide staining based flow cytometry (reference value: 95.5 %)
# Format: functional
# Conditions: not given
row,Compound,Activity
1,CC(=O)c1cc2c(o1)C(=O)c1ccccc1C2=O [NAPABUCASIN],94.4%
2,Cc1nsc2c1C(=O)c1ncccc1C2=O,84.8%

# Test system: A549
# Assay: Antiproliferative activity against human A549 cells assessed as reduction in cell viability measured after 48 hrs MTT assay
# Format: functional, cell-based
# Conditions: A549, 48 h
# Procedure, shortened: as §1
row,Compound,IC50
1,Cc1nsc2c1C(=O)c1ccccc1C2=O,1710 nM
2,O=C1c2ccccc2C(=O)c2c(-c3ccccc3)nsc21,27500 nM
3,Cc1nsc2c1C(=O)c1c(O)cccc1C2=O,1960 nM
4,Cc1nsc2c1C(=O)c1cccc(O)c1C2=O,1360 nM
5,COc1cccc2c1C(=O)c1snc(-c3ccccc3)c1C2=O,> 40000 nM
6,COc1ccc(-c2nsc3c2C(=O)c2c(OC)cccc2C3=O)cc1,> 40000 nM
7,CCc1nsc2c1C(=O)c1c(O)cccc1C2=O,1380 nM
8,CCc1nsc2c1C(=O)c1cccc(O)c1C2=O,2830 nM
9,CC(=O)c1cc2c(o1)C(=O)c1ccccc1C2=O [NAPABUCASIN],6690 nM
10,Cc1nsc2c1C(=O)c1ncccc1C2=O,3280 nM

# Test system: A549
# Assay: Potency index, ratio of BBI608 activity to test compound activity for induction of apoptosis in human A549 cells measured after 24 hrs by annexinV-FITC/propidium iodide staining based flow cytometry
# Format: functional
# Conditions: not given
# Procedure, shortened: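 A549 cells given test compound or BBI608, each at 2 μM, for 24 h, then stained with Annexin V-FITC/propidium iodide for 15 min. Apoptosis rate by flow cytometry; the ratio compares rates at the same concentration.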
row,Compound,Ratio
1,Cc1nsc2c1C(=O)c1ncccc1C2=O,2.5

# Target: NAD(P)H dehydrogenase [quinone] 1 (Homo sapiens) (UniProt P15559)
# Assay: Substrate activity at human NQO1 assessed as amount of NADH oxidation assessed per umol NQO1
# Conditions: not given
# Procedure, shortened: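 Quinones at 20 μM coincubated with NADH with and without human NQO1. Rate of NADH oxidation measured.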
# Sequence of NAD(P)H dehydrogenase [quinone] 1 (Homo sapiens) (P15559 whole entry): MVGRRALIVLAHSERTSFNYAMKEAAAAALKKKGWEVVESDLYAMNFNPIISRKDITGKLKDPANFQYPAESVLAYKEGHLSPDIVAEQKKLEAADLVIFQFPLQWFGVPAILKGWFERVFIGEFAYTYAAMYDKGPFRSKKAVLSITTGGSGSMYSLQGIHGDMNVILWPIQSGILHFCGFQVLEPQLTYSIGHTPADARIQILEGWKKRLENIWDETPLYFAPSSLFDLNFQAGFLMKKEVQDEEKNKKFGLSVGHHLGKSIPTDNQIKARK
row,Compound,Activity
1,Cc1nsc2c1C(=O)c1ccccc1C2=O,68 µmol/min
2,O=C1c2ccccc2C(=O)c2c(-c3ccccc3)nsc21,5.59 µmol/min
3,Cc1nsc2c1C(=O)c1c(O)cccc1C2=O,122 µmol/min
4,Cc1nsc2c1C(=O)c1cccc(O)c1C2=O,122 µmol/min
5,COc1cccc2c1C(=O)c1snc(-c3ccccc3)c1C2=O,14.6 µmol/min
6,COc1ccc(-c2nsc3c2C(=O)c2c(OC)cccc2C3=O)cc1,8.75 µmol/min
7,CCc1nsc2c1C(=O)c1c(O)cccc1C2=O,97.2 µmol/min
8,CCc1nsc2c1C(=O)c1cccc(O)c1C2=O,112 µmol/min
9,CC(=O)c1cc2c(o1)C(=O)c1ccccc1C2=O [NAPABUCASIN],170 µmol/min
10,Cc1nsc2c1C(=O)c1ncccc1C2=O,219 µmol/min

# Test system: MCF7
# Assay: Antiproliferative activity against human MCF7 cells assessed as reduction in cell viability measured after 48 hrs MTT assay
# Format: functional, cell-based
# Conditions: MCF7, 48 h
# Procedure, shortened: as §1
row,Compound,IC50
1,Cc1nsc2c1C(=O)c1ccccc1C2=O,4090 nM
2,O=C1c2ccccc2C(=O)c2c(-c3ccccc3)nsc21,> 40000 nM
3,Cc1nsc2c1C(=O)c1c(O)cccc1C2=O,920 nM
4,Cc1nsc2c1C(=O)c1cccc(O)c1C2=O,1580 nM
5,COc1cccc2c1C(=O)c1snc(-c3ccccc3)c1C2=O,12100 nM
6,COc1ccc(-c2nsc3c2C(=O)c2c(OC)cccc2C3=O)cc1,> 40000 nM
7,CCc1nsc2c1C(=O)c1c(O)cccc1C2=O,710 nM
8,CCc1nsc2c1C(=O)c1cccc(O)c1C2=O,3310 nM
9,CC(=O)c1cc2c(o1)C(=O)c1ccccc1C2=O [NAPABUCASIN],630 nM
10,Cc1nsc2c1C(=O)c1ncccc1C2=O,310 nM

# Target: Signal transducer and activator of transcription 3 (Homo sapiens) (UniProt P40763)
# Assay: Inhibition of STAT3 phosphorylation in human MDA-MB-231 cells measured after 2 hrs by Western blot analysis
# Format: cell-based
# Conditions: not given
# Procedure, shortened: as §2
# Sequence of Signal transducer and activator of transcription 3 (Homo sapiens) (P40763 whole entry): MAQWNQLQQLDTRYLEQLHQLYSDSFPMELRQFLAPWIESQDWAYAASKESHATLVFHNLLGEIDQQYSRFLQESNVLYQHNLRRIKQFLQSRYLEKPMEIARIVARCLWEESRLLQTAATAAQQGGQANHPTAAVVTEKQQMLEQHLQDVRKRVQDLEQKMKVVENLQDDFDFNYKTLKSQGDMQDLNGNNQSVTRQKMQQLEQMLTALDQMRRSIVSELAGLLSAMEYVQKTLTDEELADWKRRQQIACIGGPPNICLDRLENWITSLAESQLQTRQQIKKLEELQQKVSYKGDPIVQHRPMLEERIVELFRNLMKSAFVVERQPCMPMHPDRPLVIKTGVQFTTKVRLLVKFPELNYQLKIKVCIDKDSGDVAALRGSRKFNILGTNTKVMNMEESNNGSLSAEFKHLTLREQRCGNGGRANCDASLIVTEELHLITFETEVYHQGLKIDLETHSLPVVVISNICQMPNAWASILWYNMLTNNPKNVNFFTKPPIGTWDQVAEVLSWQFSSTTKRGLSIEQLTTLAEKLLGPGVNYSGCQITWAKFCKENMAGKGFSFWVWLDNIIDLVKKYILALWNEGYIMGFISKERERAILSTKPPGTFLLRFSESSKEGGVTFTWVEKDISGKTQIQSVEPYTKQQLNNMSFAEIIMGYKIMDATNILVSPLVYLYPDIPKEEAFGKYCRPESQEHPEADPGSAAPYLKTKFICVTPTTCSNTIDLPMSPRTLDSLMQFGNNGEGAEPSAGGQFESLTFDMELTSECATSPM
row,Compound,inhibition
1,Cc1nsc2c1C(=O)c1ncccc1C2=O,Dose-dependent effect

# — ChEMBL document CHEMBL4622930, “Synthesis and biological evaluation of novel isothiazoloquinoline quinone analogues” (Bioorg Med Chem Lett, 2020)
